Measurements pooled from the literature.
Lines come from different studies, so protocols differ.
Medium: Caco-2

SMILES	tested at	time	pH	Papp A→B [×10⁻⁶ cm/s]
N#C[C@@]1(c2ccc3c(N)ncnn23)O[C@H](CO)[C@@H](O)[C@H]1O	10 µM	2 h		3.8
C[C@@H]1O[C@@H](O[C@H]2[C@H](Oc3cc(O)c4c(c3)O[C@H](c3ccc(O)cc3)CC4=O)O[C@H](CO)[C@@H](O)[C@@H]2O)[C@H](O)[C@H](O)[C@H]1O	100 µg/mL	2 h		21
CN(C)CCc1c[nH]c2ccc(C[C@H]3COC(=O)N3)cc12	5 µM	2 h		0.56
O=c1c(-c2ccc(O)cc2)coc2cc(O)ccc12	100 µg/mL	2 h		27.4
NCCOCC(=O)N1CCC[C@H](C(=O)NCc2nc(-c3ccc(C(F)(F)F)cc3)cs2)C1			pH 7.4	0.1
CC(=O)OCc1cc2[nH]c(=S)n(Cc3cccnc3)c(=O)c2cc1Cl	10 µM	90 min	pH 7.4	0.6
COC(=O)[C@H]1[C@H]2C[C@@H]3c4[nH]c5cc(OC)ccc5c4CCN3C[C@H]2C[C@@H](OC(=O)c2cc(OC)c(OC)c(OC)c2)[C@@H]1OC	5 µM	2 h		0.97
COCC(=O)N1CCC[C@H](C(=O)NCc2nc(-c3ccc(C#N)cc3)cs2)C1			pH 7.4	24
CC(C)NCC(O)COc1cccc2ccccc12 (centres unmarked)	10 µM	2 h		29.7
N#Cc1ccc(C[C@H](Nc2nnc(-c3ccc(F)cc3)s2)C(=O)N2CCc3ccccc32)cc1	100 µM	2 h		11.2
N=C(N)NCCCNC(=O)[C@@H]1CCCCN1C(=O)[C@@H](CC1CCCCC1)NCC(=O)O	5 µM	2 h		0.05
Cc1c[nH]c2ncnc(N3C=C(C(=O)N4CCC[C@@H](N)C4)SCC3)c12	10 µM		pH 6.5	< 0.3
CN(C)CC(=O)OCc1cc2[nH]c(=S)n(Cc3cccnc3)c(=O)c2cc1Cl	10 µM	90 min	pH 7.4	42.5
O=c1c(O[C@@H]2O[C@H](CO)[C@H](O)[C@H](O)[C@H]2O)c(-c2ccc(O)c(O)c2)oc2cc(O)cc(O)c12	50 µg/mL			0.256
O=C(NCc1nc(-c2ccc(C(F)(F)F)cc2)cs1)[C@H]1CCCN(C(=O)COCCN2CCCC2)C1			pH 7.4	1.8
O=c1cc(-c2ccc(O)c(O)c2)oc2cc(O)cc(O)c12	100 µg/mL	2 h		7.1
O=c1c2cc(Cl)c(CO)cc2[nH]c(=S)n1Cc1cccnc1	10 µM	90 min	pH 7.4	12.3
C[C@H]1[C@H](NC(=O)/C(=N\OC(C)(C)C(=O)O)c2csc(N)n2)C(=O)N1S(=O)(=O)O	5 µM	2 h		0.09

SMILES	tested at	time	pH	Papp A→B [×10⁻⁶ cm/s]
CC(C)C(=O)OCc1cc2[nH]c(=S)n(Cc3cccnc3)c(=O)c2cc1Cl	10 µM	90 min	pH 7.4	1.4
COc1ccc([C@@H]2CC(=O)c3c(O)cc(O)cc3O2)cc1O	100 µg/mL	2 h		3.95
CC(C)NCC(O)COc1cccc2ccccc12 (centres unmarked)	5 µM	2 h		12.6
O=c1cc(-c2ccc(O)cc2)oc2c([C@@H]3O[C@H](CO)[C@@H](O)[C@H](O)[C@H]3O)c(O)cc(O)c12	50 µg/mL			0.254
CCONC(=O)N1CCC[C@H](C(=O)NCc2nc(-c3ccc(C#N)cc3)cs2)C1			pH 7.4	6.5
O=c1c2cc(Cl)ncc2[nH]c(=S)n1Cc1cccnc1	10 µM	90 min	pH 7.4	34.6
N#Cc1ccc(C[C@H](NC(=O)Nc2ccc(F)cc2)C(=O)N2CCc3ccccc32)cc1	100 µM	2 h		49.3
COc1cc(C2Oc3cc([C@H]4Oc5cc(O)cc(O)c5C(=O)[C@@H]4O)ccc3OC2CO)ccc1O (some centres unmarked)	100 µg/mL	2 h		19
CNS(=O)(=O)Cc1ccc2[nH]cc(CCN(C)C)c2c1	5 µM	2 h		0.36
O=C(CCc1ccc(O)cc1)c1c(O)cc(O)cc1O[C@@H]1O[C@H](CO)[C@@H](O)[C@H](O)[C@H]1O	100 µg/mL	2 h		2.94
CC[C@]1(O)C[C@@H]2CN(CCc3c([nH]c4ccccc34)[C@@](C(=O)OC)(c3cc4c(cc3OC)N(C)[C@H]3[C@@](O)(C(=O)OC)[C@H](OC(C)=O)[C@]5(CC)C=CCN6CC[C@]43[C@@H]65)C2)C1	10 µM	2 h		1.69
C[C@@H]1O[C@@H](OC[C@H]2O[C@@H](Oc3c(-c4ccc(O)c(O)c4)oc4cc(O)cc(O)c4c3=O)[C@H](O)[C@@H](O)[C@@H]2O)[C@H](O)[C@H](O)[C@H]1O	100 µg/mL			0.304
CNC(C)(C)COCC(=O)N1CCC[C@H](C(=O)NCc2nc(-c3ccc(C(F)(F)F)cc3)cs2)C1			pH 7.4	0.19
Oc1cc(O)c2c(c1)O[C@H](c1ccc(O)c(O)c1)[C@@H](O)C2	100 µg/mL	2 h		11.7
N#Cc1ccc(C[C@H](NC(=O)c2cc3cc(F)ccc3[nH]2)C(=O)N2CCc3ccccc32)cc1	100 µM	2 h		1.2
COCC(=O)N1CCC[C@H](C(=O)NCc2nc(-c3ccccc3)cs2)C1			pH 7.4	52
C[C@@H]1O[C@@H](OC[C@H]2O[C@@H](Oc3c(-c4ccc(OCCO)c(OCCO)c4)oc4cc(OCCO)cc(O)c4c3=O)[C@H](O)[C@@H](O)[C@@H]2O)[C@H](O)[C@H](O)[C@H]1O	100 µg/mL	2 h		6.15
